Experimental data reported in publication PMC8914349 (Molecular cancer therapeutics, 2020).
Like-named read-outs stand apart in the source and are kept apart here. Marks after values point to notes of the source that are not given here.

Assays:
[1] = Preliminary dose range study in mice with canine M1 or M5 MM xenografts; assay type: in vivo; conditions: daily 3.0 mg/Kg, oral
[2] = Single administration plasma pharmacokinetics in tumor-bearing mice; assay type: in vivo; conditions: mouse plasma
Procedure, shortened: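 Plasma and tumor were taken from two mice per group per timepoint over 2–48 h. Validated LC-MS/MS was used; sapanisertib was read by MRM m/z 310.2→268.1, calibrated 1–1000 ng/mL. Noncompartmental analysis for destructive sampling gave Cmax, T1/2 and AUC to last timepoint, with AUC error by Bailer's method.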

[3] = tested on: M1-derived metastatic subline; assay: Tail vein injection metastasis study; assay type: in vivo, mice; conditions: trametinib 5.0 mg/Kg daily, sapanisertib 2.0 mg/Kg three times a week, four-week treatment
[4] = assay type: in vivo, mice; conditions: for Liver hepatocelluar vacuolation, numbers of animals / Renal tubules scattered isolated necrosis and regeneration, numbers of animals / Renal tubules zonal cortical degeneration/necrosis, numbers of animals / Spleen red and white pulp hypocellularity, numbers of animals / Spleen lymphocytolysis, numbers of animals / Spleen lymphoid and hematopoietic hyperplasia, numbers of animals / Bone marrow hypocellularity, numbers of animals: n = 5
Procedure, shortened: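 Non-tumor-bearing female nu/nu nude mice (n=5 per group) were dosed by oral gavage in 0.5% HPMC/0.2% Tween for 21 days. […] Bone marrow, kidney, spleen, liver and other organs were fixed for histopathology. Animals per lesion were counted and graded minimal/moderate/severe. Blood was taken into EDTA for complete counts before removal.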

[5] = tested on: p-ERK, p-AKT, p-S6 and p-4E-BP1 in M1 or M5 canine MM xenografts; assay: Drug target modulation in vivo in tumor xenografts; set-up: species or system mice; conditions: three consecutive days; for p-ERK level in tumors: sapanisertib 2.0 mg/Kg or trametinib 5.0 mg/Kg oral
Procedure, shortened: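 Female nu/nu athymic nude mice, 6–8 weeks old, received 1×10⁶ M1 or M5 cells s.c. in the flank and were randomized at 75–150 mm³ (five per group). […] Tumor lysates went to western blot and fixed sections to H&E plus p-ERK/p-S6 IHC.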

mTOR = conditions: ATP-competitive mTOR selective inhibitor; ref https://adisinsight.springer.com/drugs/800030541; https://drugs.ncats.io/substance/JGH0DF1U03#activemoieties; cited from earlier work
[6] = tested on: M1 or M5 canine MM subcutaneous xenografts; conditions: oral 5.0 mg/Kg trametinib or 2.0 mg/Kg sapanisertib EOD for 3 weeks, single agents
[7] = tested on: Ras/MAPK and PI3K/Akt/mTOR signal transduction targets; assay type: cell-based, canine; conditions: for target inhibition in vitro (western blot): trametinib 10 nM, sapanisertib 40 nM, 4 and 24h, M1, M5 and Jones
Procedure, shortened: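 Cell lysates were immunoblotted for p-AKT, p-S6 and p-ERK (pathway activation) and for cyclin D1, cyclin B1, Bim, Bcl-xl, Mcl-1 and p-Bad.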

[8] = tested on: human cutaneous melanoma cells (WM3311, WM2032, WM853–2 and WM858); assay: MTS viability assay, 72h, human cutaneous melanoma cell lines; assay type: cell-based
[9] = patients receiving the clinically approved dose of 2 mg trametinib; cited from earlier work
canine MM cell = conditions: cited from earlier work
[10] = tested on: canine MM cells (M1, M5, M2, M3, and Jones); assay: MTS viability assay, 72h, canine MM cell lines; assay type: cell-based; conditions: canine MM cells in vitro, single agent
[11] = sapanisertib 2mg/kg daily, no lesion
[12] = sapanisertib 2mg/kg daily, severity + minimal
[13] = sapanisertib 2mg/kg daily, severity ++ moderate
[14] = sapanisertib 2mg/kg daily, severity +++ severe
[15] = sapanisertib 2mg/kg every other day, no lesion
[16] = sapanisertib 2mg/kg every other day, severity + minimal

CC(C)n1nc(-c2ccc3oc(N)nc3c2)c2c(N)ncnc21 [sapanisertib]
tolerability [1]: not well tolerated
T1/2 in the presence of trametinib compared to sapanisertib alone [2]: approximately 50%
change in sapanisertib PK in the presence of trametinib [2]: no significant change
intrathoracic metastatic tumor burden [3]: not as effective as trametinib in abating metastasis
tolerability ([4]; 2.0 mg/Kg alone EOD): well tolerated
white blood cell counts finding ([4]; sapanisertib 2.0 mg/Kg daily): lymphopenia
Liver hepatocelluar vacuolation, numbers of animals [4, 11]: 2
Renal tubules scattered isolated necrosis and regeneration, numbers of animals [4, 11]: 5
Renal tubules zonal cortical degeneration/necrosis, numbers of animals [4, 11]: 1
Spleen red and white pulp hypocellularity, numbers of animals [4, 11]: 1
Liver hepatocelluar vacuolation, numbers of animals [4, 12]: 1
Renal tubules zonal cortical degeneration/necrosis, numbers of animals [4, 12]: 1
Spleen lymphocytolysis, numbers of animals [4, 12]: 5
Spleen lymphoid and hematopoietic hyperplasia, numbers of animals [4, 12]: 2
Spleen red and white pulp hypocellularity, numbers of animals [4, 12]: 2
Bone marrow hypocellularity, numbers of animals [4, 13]: 3 ^†
Liver hepatocelluar vacuolation, numbers of animals [4, 13]: 1
Renal tubules zonal cortical degeneration/necrosis, numbers of animals [4, 13]: 3
Spleen red and white pulp hypocellularity, numbers of animals [4, 13]: 2
Bone marrow hypocellularity, numbers of animals [4, 14]: 2
Liver hepatocelluar vacuolation, numbers of animals [4, 14]: 1
Bone marrow hypocellularity, numbers of animals [4, 15]: 5
Liver hepatocelluar vacuolation, numbers of animals [4, 15]: 5
Renal tubules scattered isolated necrosis and regeneration, numbers of animals [4, 15]: 1
Renal tubules zonal cortical degeneration/necrosis, numbers of animals [4, 15]: 5
Spleen lymphocytolysis, numbers of animals [4, 15]: 2
Spleen lymphoid and hematopoietic hyperplasia, numbers of animals [4, 15]: 2
Spleen red and white pulp hypocellularity, numbers of animals [4, 15]: 5
Renal tubules scattered isolated necrosis and regeneration, numbers of animals [4, 16]: 4
Spleen lymphocytolysis, numbers of animals [4, 16]: 3
Spleen lymphoid and hematopoietic hyperplasia, numbers of animals [4, 16]: 3
p-ERK level in tumors [5]: increased p-ERK level
p-AKT, p-S6 and p-4EBP-1 levels in tumors ([5]; sapanisertib 2.0 mg/Kg oral): reduced p-AKT as well as downstream effectors p-S6 and p-4EBP-1 levels
selectivity for PI3K (mTOR): > 100 fold
tolerability [6]: tolerated with some varying body weight fluctuation
tumor growth [6]: inhibited compared to vehicle-treated controls initially, but progression became evident over time
cyclin expression (western blot) ([7]; canine MM cells): effective in reducing cyclin B1
phosphorylation of Bad ([7]; canine MM cells): inhibited phosphorylation of Bad
reciprocal activation of ERK1/2 ([7]; some cell lines): apparent reciprocal activation of ERK1/2
target inhibition in vitro (western blot) [7]: inhibited their respective Ras/MAPK and PI3K/Akt/mTOR signal transduction targets
IC50 ([8]; Homo sapiens, WM2032, 72 h): 10 to 100 nM

CC(=O)Nc1cccc(-n2c(=O)n(C3CC3)c(=O)c3c(Nc4ccc(I)cc4F)n(C)c(=O)c(C)c32)c1 [trametinib]
AUC [9]: 248 ng·h/mL
Cmax [9]: 8.03 ng/mL
IC50 (canine MM cell; read-out: IC50, inhibiting canine MM cell growth in vitro): ~10 nM
cytotoxicity / sensitivity of cells [10]: sensitive
intrathoracic metastatic tumor burden [3]: significantly less metastatic tumor burdens in the thorax compared to control vehicle-treated mice
p-ERK level in tumors [5]: less compared to vehicle-only treated mice
tumor growth [6]: inhibited compared to vehicle-treated controls initially, but progression became evident over time
Bcl-xl levels ([7]; canine MM cells): reduced Bcl-xl levels
cyclin expression (western blot) ([7]; canine MM cells): reduced the expression of cyclins D1 and B1
target inhibition in vitro (western blot) [7]: inhibited their respective Ras/MAPK and PI3K/Akt/mTOR signal transduction targets
sensitivity of cells ([8]; human cutaneous melanoma cells, regardless of Ras and NF1 mutation status): sensitive

Nc1ccc(-c2ccc3ncc4ccc(=O)n(-c5cccc(C(F)(F)F)c5)c4c3c2)cn1 [Torin 2]
cytotoxicity / sensitivity of cells [10]: highly effective

Cn1c(=O)n(-c2ccc(C(C)(C)C#N)cc2)c2c3cc(-c4cnc5ccccc5c4)ccc3ncc21 [dactolisib]
cytotoxicity (canine MM cell; canine MM cells): dose dependent cytotoxicity
